{"source": "PubChem BioAssay AID624033", "about": "(Broad Institute, 2012)", "note": "The source made the active and inactive calls.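 How the source made its calls: active means raises 665 nm absorbance to half the iron-handling mutant's effect in both replicates, half-effect dose under 50 µM; inactive means the rest.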"}
{"system": "not listed separately", "test": "siderophore output inhibition in Pseudomonas aeruginosa – Chrome Azurol S readout, dry powder samples, orthogonal assay for PvdQ inhibitor project, dose response (AID 624033)", "details": "P. aeruginosa pyoverdine, CAS absorbance 665 nm, 6 h", "method_in_brief": "(§1)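 Buffer or medium: CAA medium / Times: 6 h growth at 30 °C, 30 min dye step / Measured by: Chrome Azurol S absorbance at 665 nm in supernatant / Benchmarks: PvdQ mutant culture as 100% reference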"}
{"smiles": "COCCOCCC(C#N)c1ccc(F)cc1", "note": "(stereo unspecified)", "outcome": "inactive"}
{"smiles": "COCCC(C#N)c1ccc(F)cc1", "note": "(stereo unspecified)", "outcome": "inactive"}
{"smiles": "CN(C)CCCC(C#N)c1ccc(F)cc1", "note": "(stereo unspecified)", "outcome": "inactive"}
{"system": "P. aeruginosa pyoverdine, CAS absorbance 665 nm, 6 h", "test": "siderophore output inhibition in Pseudomonas aeruginosa – Chrome Azurol S readout, dry powder samples, orthogonal assay for PvdQ inhibitor project, dose response (AID 624033)", "details": "not given", "method_in_brief": "as §1", "units": {"AC50": "µM"}}
{"smiles": "N#CC(c1ccc(F)cc1)c1cccc(C(F)(F)F)n1", "note": "(stereo unspecified)", "AC50": 6.21}
{"smiles": "N#CC(c1cccc(Cl)n1)c1ccc(Cl)cc1F", "note": "(stereo unspecified)", "AC50": 30.7}
{"smiles": "N#CC(c1ccc(Cl)cc1)c1ncccc1Cl", "note": "(stereo unspecified)", "AC50": 48.3}
{"smiles": "N#CC(c1cccc(C(F)(F)F)n1)c1ccc(Cl)cc1F", "note": "(stereo unspecified)", "AC50": 14.6}
{"smiles": "N#CC(c1ccc(Cl)cc1)c1cccc(C(F)(F)F)n1", "note": "(stereo unspecified)", "AC50": 22.9}
{"smiles": "CCCCC(C#N)c1ccc(F)cc1", "note": "(stereo unspecified)", "AC50": 27.7}
{"smiles": "N#CC(c1ccc(Cl)cc1)c1ccc(Cl)cn1", "note": "(stereo unspecified)", "AC50": 17.7}
{"smiles": "N#CC(c1ccc(Cl)cc1)c1cccc(Cl)n1", "note": "(stereo unspecified)", "AC50": 46.4}
